Results reported in ChEMBL document CHEMBL3400013, “Synthesis and biological activity evaluation of hydrazone derivatives based on a Tröger's base skeleton” (Bioorg Med Chem, 2015).
Activity calls are given as the source filed them. No cut-off for these calls is given here.

tested on: BJ; assay: Selectivity index, ratio of IC50 for human BJ cells to IC50 for human CEM-DNR cells; type: functional; conditions: not given

Row | SMILES | Ratio IC50
1 | O=C(N/N=C/c1cc(O)ccc1O)c1ccc2c3c(ccc2c1)N1Cc2c(ccc4cc(C(=O)N/N=C/c5cc(O)ccc5O)ccc24)N(C3)C1 | 1.4
2 | O=C(N/N=C/c1nccc2ccccc12)c1ccc2c3c(ccc2c1)N1Cc2c(ccc4cc(C(=O)N/N=C/c5nccc6ccccc56)ccc24)N(C3)C1 | 15.9

tested on: CEM-DNR; assay: Selectivity index, ratio of IC50 for human MRC5 cells to IC50 for human CEM-DNR cells; type: functional; conditions: not given

Row | SMILES | Ratio IC50
3 | O=C(N/N=C/c1cc(O)ccc1O)c1ccc2c3c(ccc2c1)N1Cc2c(ccc4cc(C(=O)N/N=C/c5cc(O)ccc5O)ccc24)N(C3)C1 | 1.4
4 | O=C(N/N=C/c1nccc2ccccc12)c1ccc2c3c(ccc2c1)N1Cc2c(ccc4cc(C(=O)N/N=C/c5nccc6ccccc56)ccc24)N(C3)C1 | 15.9

tested on: MRC5; assay: Selectivity index, ratio of IC50 for human MRC5 cells to IC50 for human K562-TAX cells; type: functional; conditions: not given

Row | SMILES | Ratio IC50
5 | O=C(N/N=C/c1cc(O)ccc1O)c1ccc2c3c(ccc2c1)N1Cc2c(ccc4cc(C(=O)N/N=C/c5cc(O)ccc5O)ccc24)N(C3)C1 | 13.8
6 | O=C(N/N=C/c1nccc2ccccc12)c1ccc2c3c(ccc2c1)N1Cc2c(ccc4cc(C(=O)N/N=C/c5nccc6ccccc56)ccc24)N(C3)C1 | 9.9

tested on: A549; assay: Selectivity index, ratio of IC50 for human MRC5 cells to IC50 for human A549 cells; type: functional; conditions: not given

Row | SMILES | Ratio IC50
7 | O=C(N/N=C/c1cc(O)ccc1O)c1ccc2c3c(ccc2c1)N1Cc2c(ccc4cc(C(=O)N/N=C/c5cc(O)ccc5O)ccc24)N(C3)C1 | 20.9
8 | O=C(N/N=C/c1nccc2ccccc12)c1ccc2c3c(ccc2c1)N1Cc2c(ccc4cc(C(=O)N/N=C/c5nccc6ccccc56)ccc24)N(C3)C1 | 5.4

tested on: HCT-116; assay: Selectivity index, ratio of IC50 for human MRC5 cells to IC50 for human p53-/- HCT116 cells; type: functional; conditions: not given

Row | SMILES | Ratio IC50
9 | O=C(N/N=C/c1cc(O)ccc1O)c1ccc2c3c(ccc2c1)N1Cc2c(ccc4cc(C(=O)N/N=C/c5cc(O)ccc5O)ccc24)N(C3)C1 | 29
10 | O=C(N/N=C/c1nccc2ccccc12)c1ccc2c3c(ccc2c1)N1Cc2c(ccc4cc(C(=O)N/N=C/c5nccc6ccccc56)ccc24)N(C3)C1 | 4

tested on: A549; assay: Cytostatic activity against human A549 cells after 72 hrs by MTT assay; type: functional, cell-based; conditions: A549, 72 h
How it was run: (§1)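 Cells were seeded at 25,000–30,000 per well and pre-incubated for 24 h at 37°C in 5% CO2. Four-fold compound dilutions were added in duplicate and incubated for 72 h. MTT was added for 1–4 h, and formazan was dissolved in 10% aq SDS (pH 5.5) overnight at 37°C. OD was read at 540 nm. IC50 came from dose-response curves, mean ± SD of eight independent experiments.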

Row | SMILES | IC50 [µM]
11 | O=C(N/N=C/c1cc(O)ccc1O)c1ccc2c3c(ccc2c1)N1Cc2c(ccc4cc(C(=O)N/N=C/c5cc(O)ccc5O)ccc24)N(C3)C1 | 0.17
12 | O=C(N/N=C/c1nccc2ccccc12)c1ccc2c3c(ccc2c1)N1Cc2c(ccc4cc(C(=O)N/N=C/c5nccc6ccccc56)ccc24)N(C3)C1 | 18.6

tested on: BJ; assay: Cytostatic activity against human BJ cells after 72 hrs by MTT assay; type: ADME, cell-based; conditions: not given; how it was run: as §1

Row | SMILES | IC50 [µM]
13 | O=C(N/N=C/c1cc(O)ccc1O)c1ccc2c3c(ccc2c1)N1Cc2c(ccc4cc(C(=O)N/N=C/c5cc(O)ccc5O)ccc24)N(C3)C1 | 6.55
14 | O=C(N/N=C/c1nccc2ccccc12)c1ccc2c3c(ccc2c1)N1Cc2c(ccc4cc(C(=O)N/N=C/c5nccc6ccccc56)ccc24)N(C3)C1 | > 100

tested on: CCRF-CEM; assay: Induction of apoptosis in human CCRF-CEM cells assessed as apoptotic cells at 5 times IC50 after 24 hrs by propidium iodide staining-based flow cytometry; type: functional; conditions: not given
How it was run: (§2)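 Cells were then fixed in 70% ethanol, washed in hypotonic citrate buffer, treated with RNase (50 µg/mL) and stained with propidium iodide. Flow cytometry used a 488 nm laser. Apoptosis was scored as the percentage of particles with propidium content below G0/G1.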

Row | SMILES | Activity [%]
15 | O=C(N/N=C/c1cc(O)ccc1O)c1ccc2c3c(ccc2c1)N1Cc2c(ccc4cc(C(=O)N/N=C/c5cc(O)ccc5O)ccc24)N(C3)C1 | 9.74
16 | O=C(N/N=C/c1nccc2ccccc12)c1ccc2c3c(ccc2c1)N1Cc2c(ccc4cc(C(=O)N/N=C/c5nccc6ccccc56)ccc24)N(C3)C1 | 10.73

tested on: CCRF-CEM; assay: Cell cycle arrest in human CCRF-CEM cells assessed as accumulation at G2/M phase at IC50 after 24 hrs by propidium iodide staining-based flow cytometry; type: functional; conditions: not given; how it was run: as §2

Row | SMILES | Activity [%]
17 | O=C(N/N=C/c1cc(O)ccc1O)c1ccc2c3c(ccc2c1)N1Cc2c(ccc4cc(C(=O)N/N=C/c5cc(O)ccc5O)ccc24)N(C3)C1 | 17.9
18 | O=C(N/N=C/c1nccc2ccccc12)c1ccc2c3c(ccc2c1)N1Cc2c(ccc4cc(C(=O)N/N=C/c5nccc6ccccc56)ccc24)N(C3)C1 | 15.35

tested on: CCRF-CEM; assay: Cell cycle arrest in human CCRF-CEM cells assessed as accumulation at G2/M phase at 5 times IC50 after 24 hrs by propidium iodide staining-based flow cytometry; type: functional; conditions: not given; how it was run: as §2

Row | SMILES | Activity [%]
19 | O=C(N/N=C/c1cc(O)ccc1O)c1ccc2c3c(ccc2c1)N1Cc2c(ccc4cc(C(=O)N/N=C/c5cc(O)ccc5O)ccc24)N(C3)C1 | 20.46
20 | O=C(N/N=C/c1nccc2ccccc12)c1ccc2c3c(ccc2c1)N1Cc2c(ccc4cc(C(=O)N/N=C/c5nccc6ccccc56)ccc24)N(C3)C1 | 13.57

tested on: CCRF-CEM; assay: Induction of apoptosis in human CCRF-CEM cells assessed as mitotic cells at IC50 after 24 hrs by pH3Ser10+ labeling-based flow cytometry; type: functional; conditions: not given

Row | SMILES | Activity [%]
21 | O=C(N/N=C/c1cc(O)ccc1O)c1ccc2c3c(ccc2c1)N1Cc2c(ccc4cc(C(=O)N/N=C/c5cc(O)ccc5O)ccc24)N(C3)C1 | 2.34
22 | O=C(N/N=C/c1nccc2ccccc12)c1ccc2c3c(ccc2c1)N1Cc2c(ccc4cc(C(=O)N/N=C/c5nccc6ccccc56)ccc24)N(C3)C1 | 1.65

tested on: CCRF-CEM; assay: Induction of apoptosis in human CCRF-CEM cells assessed as inhibition of DNA synthesis at IC50 after 24 hrs by propidium iodide/BrdU staining by flow cytometry; type: functional; set-up: scale not given: the % may be the effect or the level left; conditions: not given

Row | SMILES | Activity [%]
23 | O=C(N/N=C/c1cc(O)ccc1O)c1ccc2c3c(ccc2c1)N1Cc2c(ccc4cc(C(=O)N/N=C/c5cc(O)ccc5O)ccc24)N(C3)C1 | 50.15
24 | O=C(N/N=C/c1nccc2ccccc12)c1ccc2c3c(ccc2c1)N1Cc2c(ccc4cc(C(=O)N/N=C/c5nccc6ccccc56)ccc24)N(C3)C1 | 52.93

tested on: CCRF-CEM; assay: Induction of apoptosis in human CCRF-CEM cells assessed as inhibition of DNA synthesis at 5 times IC50 after 24 hrs by propidium iodide/BrdU staining by flow cytometry; type: functional; set-up: scale not given: the % may be the effect or the level left; conditions: not given

Row | SMILES | Activity [%]
25 | O=C(N/N=C/c1cc(O)ccc1O)c1ccc2c3c(ccc2c1)N1Cc2c(ccc4cc(C(=O)N/N=C/c5cc(O)ccc5O)ccc24)N(C3)C1 | 55.96
26 | O=C(N/N=C/c1nccc2ccccc12)c1ccc2c3c(ccc2c1)N1Cc2c(ccc4cc(C(=O)N/N=C/c5nccc6ccccc56)ccc24)N(C3)C1 | 43.36

tested on: CCRF-CEM; assay: Induction of apoptosis in human CCRF-CEM cells assessed as inhibition of RNA synthesis at 5 times IC50 after 24 hrs by propidium iodide/BrU staining by flow cytometry; type: functional; set-up: scale not given: the % may be the effect or the level left; conditions: not given

Row | SMILES | Activity [%]
27 | O=C(N/N=C/c1cc(O)ccc1O)c1ccc2c3c(ccc2c1)N1Cc2c(ccc4cc(C(=O)N/N=C/c5cc(O)ccc5O)ccc24)N(C3)C1 | 43.16
28 | O=C(N/N=C/c1nccc2ccccc12)c1ccc2c3c(ccc2c1)N1Cc2c(ccc4cc(C(=O)N/N=C/c5nccc6ccccc56)ccc24)N(C3)C1 | 16.94

tested on: CCRF-CEM; assay: Induction of apoptosis in human CCRF-CEM cells assessed as inhibition of RNA synthesis after 24 hrs by propidium iodide/BrU staining by flow cytometry; type: functional, cell-based; conditions: not given

Row | SMILES | inhibition
29 | O=C(N/N=C/c1nccc2ccccc12)c1ccc2c3c(ccc2c1)N1Cc2c(ccc4cc(C(=O)N/N=C/c5nccc6ccccc56)ccc24)N(C3)C1 | Dose-dependent effect

tested on: Pichia kudriavzevii; assay: Antifungal activity against Candida crusei up to 200 uM after 24 to 48 hrs by broth microdilution method; type: functional, organism-based; conditions: not given

Row | SMILES | Activity
30 | O=C(N/N=C/c1cc(O)ccc1O)c1ccc2c3c(ccc2c1)N1Cc2c(ccc4cc(C(=O)N/N=C/c5cc(O)ccc5O)ccc24)N(C3)C1 | inactive
31 | O=C(N/N=C/c1nccc2ccccc12)c1ccc2c3c(ccc2c1)N1Cc2c(ccc4cc(C(=O)N/N=C/c5nccc6ccccc56)ccc24)N(C3)C1 | inactive

tested on: not listed separately; assay: Metal chelating activity of the compound assessed as formation of Fe3+ complex by UV-vis spectrometry; type: physicochemical; conditions: not given

Row | SMILES | Activity
32 | O=C(N/N=C/c1cc(O)ccc1O)c1ccc2c3c(ccc2c1)N1Cc2c(ccc4cc(C(=O)N/N=C/c5cc(O)ccc5O)ccc24)N(C3)C1 | Active
33 | O=C(N/N=C/c1nccc2ccccc12)c1ccc2c3c(ccc2c1)N1Cc2c(ccc4cc(C(=O)N/N=C/c5nccc6ccccc56)ccc24)N(C3)C1 | Active

tested on: not listed separately; assay: Metal chelating activity of the compound assessed as formation of Zn2+ complex by UV-vis spectrometry; type: physicochemical; conditions: not given

Row | SMILES | Activity
34 | O=C(N/N=C/c1cc(O)ccc1O)c1ccc2c3c(ccc2c1)N1Cc2c(ccc4cc(C(=O)N/N=C/c5cc(O)ccc5O)ccc24)N(C3)C1 | Active
35 | O=C(N/N=C/c1nccc2ccccc12)c1ccc2c3c(ccc2c1)N1Cc2c(ccc4cc(C(=O)N/N=C/c5nccc6ccccc56)ccc24)N(C3)C1 | Active

tested on: not listed separately; assay: Metal chelating activity of the compound assessed as formation of Mn2+ complex by UV-vis spectrometry; type: physicochemical; conditions: not given

Row | SMILES | Activity
36 | O=C(N/N=C/c1cc(O)ccc1O)c1ccc2c3c(ccc2c1)N1Cc2c(ccc4cc(C(=O)N/N=C/c5cc(O)ccc5O)ccc24)N(C3)C1 | Not Active
37 | O=C(N/N=C/c1nccc2ccccc12)c1ccc2c3c(ccc2c1)N1Cc2c(ccc4cc(C(=O)N/N=C/c5nccc6ccccc56)ccc24)N(C3)C1 | Not Active

tested on: Nucleic Acid; assay: Binding affinity to DNA (unknown origin) assessed as DNA intercalation by UV-visible spectrophotometry; type: nucleic-acid assay; conditions: not given

Row | SMILES | Activity
38 | O=C(N/N=C/c1cc(O)ccc1O)c1ccc2c3c(ccc2c1)N1Cc2c(ccc4cc(C(=O)N/N=C/c5cc(O)ccc5O)ccc24)N(C3)C1 | inactive
39 | O=C(N/N=C/c1nccc2ccccc12)c1ccc2c3c(ccc2c1)N1Cc2c(ccc4cc(C(=O)N/N=C/c5nccc6ccccc56)ccc24)N(C3)C1 | inactive

tested on: Nucleic Acid; assay: Binding affinity to DNA (unknown origin) assessed as DNA intercalation by UV-visible spectrophotometry in presence of Co2+; type: nucleic-acid assay; conditions: not given

Row | SMILES | Activity
40 | O=C(N/N=C/c1cc(O)ccc1O)c1ccc2c3c(ccc2c1)N1Cc2c(ccc4cc(C(=O)N/N=C/c5cc(O)ccc5O)ccc24)N(C3)C1 | Active
41 | O=C(N/N=C/c1nccc2ccccc12)c1ccc2c3c(ccc2c1)N1Cc2c(ccc4cc(C(=O)N/N=C/c5nccc6ccccc56)ccc24)N(C3)C1 | Active
